Data set [1] is described as follows: folding enthalpy; higher = less favourable; fluorescence melt of hairpins on a sequencing array, two-state fit. Conditions: sodium 0.088 M. In short, it runs like this: (§1)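 In 50 mM Na-HEPES pH 8.0 containing 25 mM NaCl, hairpins from the library on a sequenced MiSeq flow cell were imaged for Cy3 fluorescence at 2.5 °C steps up to 60 °C, with Cy3 and quencher oligos annealed. After normalisation to pre-quench Cy3 and to control constructs, two-state fits with bootstrapping gave melting temperature and folding enthalpy. Four replicates were combined by inverse-variance weighting, and fitted temperatures were shifted up by 9.35 °C to match UV melts.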

The nature of data set [2]: melting temperature; fluorescence melt of hairpins on a sequencing array, two-state fit, raised by 9.35 °C to match UV melts. Conditions: sodium 0.088 M. The essentials:
as §1

Experimental findings from the array DNA melting data of Ke et al. (doi:10.1101/2024.01.08.574731) are described below.

For GTATGCCGAAAGGCGTAC (((.(((....))).))), in data set [1], the folding enthalpy was -26.2 kcal/mol. Further, the Tm in data set [2] stood at 63.4 °C.

Consider GATCTGAGGGCAGATC ((((((....)))))), for which, in data set [1], the folding enthalpy was -33.4 kcal/mol. Moreover, the Tm in data set [2] was determined as 47.7 °C.

Turning to GCCTTGGGAAACCAGGGC (((.(((....))).))), the folding enthalpy in data set [1] is -46.8 kcal/mol. Moreover, the Tm in data set [2] came out at 52.7 °C.

Regarding GGTAGTGGAAACACTATC (.(((((....))))).), the folding enthalpy in data set [1] is -23.4 kcal/mol. In addition, the Tm in data set [2] was 43.5 °C.

Regarding GTGTTACGAAAGTACAC (((.(((....)))))), in data set [1], the folding enthalpy was -27 kcal/mol. For the same sequence, the Tm in data set [2] was 47.9 °C.

On to GTCTTGGGAAACTAAGGC (.(((.(....).))).), for which, in data set [1], the folding enthalpy was -19.4 kcal/mol. Further, the Tm in data set [2] came to 29 °C.

Take GGACGACGAAAGTCATCC (((.(((....))).))): the folding enthalpy in data set [1] is -23.5 kcal/mol. Also, the Tm in data set [2] is 48.8 °C.

Turning to GTAAGCGAAAGCTGTAC ((((((....))).))), in data set [1], the folding enthalpy is -15.7 kcal/mol. Also, the Tm in data set [2] stood at 43 °C.

As for GCGATCGAAAGATAGCGC ((((((....)))..))), the folding enthalpy in data set [1] is -30.8 kcal/mol. The Tm in data set [2] worked out at 55.5 °C.

Consider GCGGTGCGAAAGCAAAGC ((..(((....)))..)), for which, in data set [1], the folding enthalpy is -32.1 kcal/mol. In data set [2], the Tm amounted to 63.3 °C.

On to GCGATACATCGC ((((....)))), for which, in data set [1], the folding enthalpy is -27.5 kcal/mol. Besides, the Tm in data set [2] worked out at 55.7 °C.

In the case of GTCATATCGAAAGATGAC (((..(((....)))))), the folding enthalpy in data set [1] is -26.1 kcal/mol. Besides, the Tm in data set [2] is 37.1 °C.

GCTTAACGAAAGTTGAGC (((.(((....))).))): the folding enthalpy in data set [1] is -38.9 kcal/mol. For the same sequence, in data set [2], the Tm was determined as 52.4 °C.

Take GGGTACGAAAGTATACCC ((((((....)))..))): in data set [1], the folding enthalpy was -25.9 kcal/mol. Moreover, the Tm in data set [2] was found to be 43.9 °C.

Take GTCACGGCGAAAGCCGAC (((..(((....)))))): in data set [1], the folding enthalpy was -6.5 kcal/mol. The Tm in data set [2] was found to be 27.9 °C.

Consider GCCGAGCCGAAAGGCGGC (((..(((....)))))), for which, in data set [1], the folding enthalpy was -12.7 kcal/mol. Moreover, the Tm in data set [2] is 68.7 °C.

For CCACGGAAACGTGG (((((....))))), the folding enthalpy in data set [1] is -21.2 kcal/mol. Moreover, the Tm in data set [2] stood at 69.2 °C.

Take GCGGGATCGAAAGATCGC (((..(((....)))))): in data set [1], the folding enthalpy was -13.8 kcal/mol. For the same sequence, the Tm in data set [2] amounted to 51 °C.

On to GTTTGAGGAAACTTAGAC ((.(.((....)).).)), for which, in data set [1], the folding enthalpy was -13.5 kcal/mol. Also, the Tm in data set [2] is 32.3 °C.

As for GGCACCGAAAGGTACGCC ((((((....)))..))), the folding enthalpy in data set [1] is -27.3 kcal/mol. For the same sequence, the Tm in data set [2] was determined as 51.4 °C.

For GTCCCCGAAAGGGTTGAC ((((((....)))..))), the folding enthalpy in data set [1] is -15.3 kcal/mol. For the same sequence, the Tm in data set [2] turned out to be 33.7 °C.

Regarding GCTAAGCGAAAGCCTTGC ((.(.((....)).).)), the folding enthalpy in data set [1] was -13.1 kcal/mol. Besides, the Tm in data set [2] turned out to be 34.6 °C.

As to GATCCAATGATGGATC ((((((....)))))), the folding enthalpy in data set [1] is -29.3 kcal/mol. Further, the Tm in data set [2] turned out to be 47.6 °C.

Consider GTTTCCGAAAGGAGAAC ((((((....))).))), for which the folding enthalpy in data set [1] was -16.5 kcal/mol. For the same sequence, the Tm in data set [2] worked out at 34.7 °C.

Turning to GTTGCGGCGAAAGCCAAC (((..(((....)))))), the folding enthalpy in data set [1] is -14.7 kcal/mol. Also, the Tm in data set [2] is 37.8 °C.

Turning to GATCATGGAAACGTGATC (((((.(....).))))), the folding enthalpy in data set [1] was -31.7 kcal/mol. In addition, the Tm in data set [2] was determined as 46.5 °C.

As for CGCGCGGAAACGCTAGCG ((((((....)))..))), the folding enthalpy in data set [1] is -31 kcal/mol. In addition, in data set [2], the Tm was 55.6 °C.

As for GTAGCGCGAAAGCGTAC (((.(((....)))))), the folding enthalpy in data set [1] was -10.8 kcal/mol. In addition, the Tm in data set [2] was 44 °C.

In the case of CGAATCCGGAAACGGTCG (((..(((....)))))), in data set [1], the folding enthalpy was -11.9 kcal/mol. The Tm in data set [2] stood at 33.6 °C.

GGATGTGGAAACACGTTC (.(.(((....))).).): in data set [1], the folding enthalpy was -21.3 kcal/mol. Further, in data set [2], the Tm amounted to 35.8 °C.

Consider GTATCGGGAAACTGATGC (.(((.(....).))).), for which, in data set [1], the folding enthalpy was -29.6 kcal/mol. In data set [2], the Tm is 33.1 °C.

On to GGGGGCGGAAACGCCTCC ((.((((....)))).)), for which the folding enthalpy in data set [1] is -24.1 kcal/mol. Besides, the Tm in data set [2] stood at 66.7 °C.

Regarding GTAAGGGCGAAAGCCTAC (((..(((....)))))), the folding enthalpy in data set [1] was -8.85 kcal/mol. For the same sequence, in data set [2], the Tm turned out to be 29.7 °C.

Consider GCTGGCACGAAAGTGAGC (((..(((....)))))), for which, in data set [1], the folding enthalpy is -14.1 kcal/mol. The Tm in data set [2] came out at 36.9 °C.

As to GATCTCATGTGAGATC ((((((....)))))), the folding enthalpy in data set [1] was -36.2 kcal/mol. Besides, in data set [2], the Tm was 52.9 °C.

Take GATCAATCCTTTGATC ((((((....)))))): the folding enthalpy in data set [1] is -39.3 kcal/mol. Moreover, the Tm in data set [2] came out at 48.6 °C.

Consider GCAGTCGGAAACGATTGC (((.(((....))).))), for which, in data set [1], the folding enthalpy is -43.6 kcal/mol. The Tm in data set [2] came out at 54.4 °C.

On to AGGAGGAAACTCCT (((((....))))), for which the folding enthalpy in data set [1] was -18.3 kcal/mol. For the same sequence, the Tm in data set [2] turned out to be 45 °C.

As to GCTCAGCGAAAGCAAAGC (((..((....))..))), the folding enthalpy in data set [1] was -13.6 kcal/mol. For the same sequence, the Tm in data set [2] was determined as 38.4 °C.

Regarding GCCTAGCGAAAGCGACGC ((.(.((....)).).)), the folding enthalpy in data set [1] is -15.3 kcal/mol. The Tm in data set [2] was 47.8 °C.

GCATAGGGAAACCTATAC (.(((((....))))).): the folding enthalpy in data set [1] was -14.4 kcal/mol. The Tm in data set [2] stood at 27.8 °C.

In the case of GTTACAGGAAACTGTAGC (.(((((....))))).), the folding enthalpy in data set [1] was -22.6 kcal/mol. Besides, the Tm in data set [2] stood at 38.9 °C.

In the case of GATGATGGAAACATCATC (((((((....))))))), the folding enthalpy in data set [1] is -45 kcal/mol. Also, the Tm in data set [2] was 58.1 °C.

Consider GCATCTGGAAACGGATGC (((((.(....).))))), for which, in data set [1], the folding enthalpy was -44.6 kcal/mol. Moreover, in data set [2], the Tm was determined as 53.8 °C.

Regarding GCGGTTGGAAACAGCCGC ((((.((....)).)))), in data set [1], the folding enthalpy is -40.1 kcal/mol. Besides, in data set [2], the Tm is 64.6 °C.

Regarding GTAACAGGAAACTGTCAC ((.((((....)))).)), the folding enthalpy in data set [1] was -15.5 kcal/mol. Besides, the Tm in data set [2] was determined as 30.7 °C.

In the case of GCAGCCCGAAAGGGTGC (((.(((....)))))), the folding enthalpy in data set [1] is -20.6 kcal/mol. The Tm in data set [2] was determined as 64.4 °C.

On to GGACTTCGAAAGAACTCC (((.(((....))).))), for which the folding enthalpy in data set [1] is -13.2 kcal/mol. Also, in data set [2], the Tm came to 29.6 °C.

In the case of GATCACTGCGTGATC ((((((...)))))), the folding enthalpy in data set [1] is -26.3 kcal/mol. In addition, in data set [2], the Tm was determined as 61 °C.

Regarding GATCTCCCCTGAGATC ((((((....)))))), the folding enthalpy in data set [1] is -45.1 kcal/mol. For the same sequence, the Tm in data set [2] amounted to 51.6 °C.

Turning to GGGGGCGAAAGCCAACCC ((((((....)))..))), the folding enthalpy in data set [1] was -17.9 kcal/mol. In addition, the Tm in data set [2] turned out to be 52.7 °C.

In the case of GCGGTCCCGAAAGGGCGC (((..(((....)))))), in data set [1], the folding enthalpy is -18.5 kcal/mol. In data set [2], the Tm was 60.1 °C.

On to GAAGGTGCGAAAGCATTC (((..(((....)))))), for which the folding enthalpy in data set [1] was -6.16 kcal/mol. Also, the Tm in data set [2] was determined as 18.4 °C.

Turning to GAATACGCGAAAGCGTTC (((..(((....)))))), the folding enthalpy in data set [1] is -7.08 kcal/mol. The Tm in data set [2] was found to be 26.7 °C.

For the sequence GGATTACGAAAGTATCC (((.(((....)))))), the folding enthalpy in data set [1] is -22.2 kcal/mol. For the same sequence, the Tm in data set [2] stood at 42.3 °C.
